Experimental data gathered from unrelated publications.
Each line is one published result; the experiments were not run side by side.
BRD9: Bromodomain-containing protein 9 (BRD9, Homo sapiens, UniProt Q9H8M2)
STK35: Serine/threonine-protein kinase 35 (STK35, Homo sapiens, UniProt Q8TDR2)
Methionyl-tRNA synthetase, putative: Methionyl-tRNA synthetase, putative (Trypanosoma brucei brucei, UniProt Q38C91)
ACVR2A: Activin receptor type-2A (ACVR2A, Homo sapiens, UniProt P27037)
SLC10A2: Ileal sodium/bile acid cotransporter (SLC10A2, Homo sapiens, UniProt Q12908)
PIP4K2A: Phosphatidylinositol 5-phosphate 4-kinase type-2 alpha (PIP4K2A, Homo sapiens, UniProt P48426)

| SMILES | target | test | test system | conditions | quantity | result |
| --- | --- | --- | --- | --- | --- | --- |
| NS(=O)(=O)c1ccc(Nc2nc(-c3ccc(F)cc3)c3ccccc3n2)cc1 | BRD9 | binding, competition with immobilised ligand | – | 1 µM | remaining binding | 81% |
| COC(=O)c1ccc(N2CCN(C)CC2)c(NC(=O)c2cccc(OC)c2)c1 | WD repeat-containing protein 5 (WDR5, Homo sapiens, UniProt P61964) | thermal stability, DSF | – | 100 µM | ΔTm | 8.4 °C |
| CC(=O)N[C@H]1CSSC[C@@H](C(=O)N[C@@H](Cc2c[nH]c3ccccc23)C(N)=O)NC(=O)[C@@H](Cc2ccccc2)NC(=O)[C@H](CCCNC(=N)N)NC1=O | Melanocortin receptor 5 (MC5R, Homo sapiens, UniProt P33032) | cAMP, agonist | HEK293 | 3 min | Emax | 0% |
| Oc1ccc(-c2nc(-c3ccncc3)c(-c3ccc(F)cc3)[nH]2)cc1 | PHIP, BD2 (Homo sapiens, UniProt Q8WWQ0) | thermal stability, DSF | – | 10 µM | ΔTm | 0.27 °C |
| Nc1ncnc2occ(-c3ccc(NC(=O)Nc4cc(C(F)(F)F)ccc4F)cc3)c12 | STK35 | cell-free assay, inhibitor | – | 20 µM | remaining signal | 1.6% |
| CN(CCNCc1cc(Cl)cc(Cl)c1)c1nc2nc(Cl)ccc2[nH]1 | Methionyl-tRNA synthetase, putative | thermal stability, DSF | – | 100 µM | ΔTm | 18.4 °C |
| Nc1ccn([C@H]2C[C@H](O)[C@@H](COP(=O)(O)OP(=O)(O)OP(=O)(O)O)O2)c(=O)n1 | DNA polymerase lambda (POLL, Homo sapiens, UniProt Q9UGP5) | enzyme activity, substrate | – | – | Km | 0.016 µM |
| O=C(Cc1cc(Cl)cc(Cl)c1)N1CCCC(c2nc3cc(F)ccc3[nH]2)C1 (stereo not drawn) | Methionyl-tRNA synthetase, putative | thermal stability, DSF | – | 100 µM | ΔTm | 8 °C |
| Cn1c2c(c3ccc(Cl)c(Cl)c31)C(C#N)C1(CCN(C(=O)OC(C)(C)C)CC1)NC2=O (racemic) | ACVR2A | thermal stability, DSF | – | 10 µM | ΔTm | 0 °C |
| Cc1cnc(Nc2ccc(OCCN3CCCC3)cc2)nc1Nc1cccc(S(=O)(=O)NC(C)(C)C)c1 | BRD9 | thermal stability, DSF | – | 10 µM | ΔTm | 0.58 °C |
| COc1cc(Cl)c(C(=O)N[C@@H](CN[C@H]2CC[C@@H](N)CC2)Cc2ccc(C#N)cc2)cc1-c1ccc(CN[C@H](C)c2ccc(C)cc2)o1 | STK35 | enzyme activity, inhibitor | – | 1 µM | remaining activity | 98% |
| C[S+]([O-])c1ccc(-c2nc(-c3ccncc3)c(-c3ccc(F)cc3)[nH]2)cc1 (stereo not drawn) | BRD9 | thermal stability, DSF | – | 10 µM | ΔTm | -0.33 °C |
| CSc1ccc2c(c1)N(CCC1CCCCN1C)c1ccccc1S2 (stereo not drawn) | SLC10A2 | transporter uptake, inhibitor, radiometric | – | 1 mM | inhibition | 97.1% |
| Cc1ccc(C(=O)Nc2ccc(CN3CCN(C)CC3)c(C(F)(F)F)c2)cc1C#Cc1cnc2cccnn12 | Cyclin-dependent kinase-like 3 (CDKL3, Homo sapiens, UniProt Q8IVW4) | enzyme activity | – | 23.5 nM | remaining activity | 26% |
| Cc1cc(NC(=O)c2cccc3cc(-c4cccc5[nH]nc(N)c45)ccc23)ccc1F | PIP4K2A | enzyme activity, inhibitor | – | 0.1 µM | activity vs control | 98% |
| C[C@@H]1C[C@H]2[C@@H]3CCC4=CC(=O)C=C[C@]4(C)[C@@]3(F)[C@@H](O)C[C@]2(C)[C@@]1(O)C(=O)CO | SLC10A2 | transporter uptake, inhibitor, radiometric | – | 1 mM | inhibition | < 10% |
| CCOC(=O)[C@](CC)(CCCS(=O)(=O)CCOCCOCCNC(=O)OC(C)(C)C)NC(=O)c1ccc(C2CC2)c(Cc2ccc(F)cc2)n1 | Cannabinoid receptor 2 (CNR2, Homo sapiens, UniProt P34972) | cAMP, agonist | – | – | Emax | 89% |
| Cc1ccc(NC(=O)c2ccc(C)c(C(F)(F)F)c2)cc1C#Cc1nn(C2CCC(O)CC2)c2ncnc(N)c12 (stereo not drawn) | PIP4K2A | cell-free assay, inhibitor | – | 10 µM | remaining signal | 100% |
| O=C(O)C1=CC(=C(c2ccc(O)c(C(=O)O)c2)c2ccc(O)c(C(=O)O)c2)C=CC1=O | Histone-lysine N-methyltransferase SETD7 (SETD7, Homo sapiens, UniProt Q8WTS6) | cell-free assay | – | 10 µM | inhibition | 100% |
| CC(C(=O)O)c1cccc(C(=O)c2ccccc2)c1 (stereo not drawn) | SLC10A2 | transporter uptake, inhibitor, radiometric | – | 1 mM | inhibition | 44% |
| CN1CCC2(CC1)NC(=O)c1c(c3ccc(Cl)c(Cl)c3n1C)C2C#N (racemic) | ACVR2A | thermal stability, DSF | – | 10 µM | ΔTm | 0.4 °C |
